In brackets after ≈: the same amount, converted by molar mass.
What was measured:
Type in all cases: functional
[1] = system: Staphylococcus aureus; experiment: Antibacterial activity against vancomycin-resistant Staphylococcus aureus VRS 1 assessed as reduction in bacterial growth
Outline: (§1)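 CLSI broth microdilution in cation-supplemented Mueller–Hinton broth II. Starter cultures were grown overnight at 37 °C with shaking from a single MHA colony, then diluted by OD600 to ~10^6 CFU/mL. Compounds came from 10 mg/mL DMSO stocks and were tested two-fold from 64 to 0.5 mg/L. Plates were incubated 37 °C for 18–24 h. MIC was taken as the lowest concentration with no visible growth. Three independent runs, each in duplicate.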

[2] = system: Staphylococcus aureus; experiment: Antibacterial activity against vancomycin-resistant Staphylococcus aureus VRS 4 assessed as reduction in bacterial growth; outline: as §1
[3] = system: Staphylococcus aureus; experiment: Antibacterial activity against vancomycin-resistant Staphylococcus aureus VRS 12 assessed as reduction in bacterial growth; outline: as §1
[4] = system: Enterococcus faecalis; experiment: Antibacterial activity against vancomycin-susceptible Enterococcus faecalis NR 31884 assessed as inhibition of bacterial growth incubated for 18 to 24 hrs by broth microdilution assay; settings: time 18-24 hrs
Outline: (§2)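 CLSI broth microdilution in cation-supplemented Mueller–Hinton broth II; overnight starter cultures (37 °C, shaking, 18–24 h) adjusted by OD600 to ~10^6 CFU/mL. Compounds dosed from DMSO stocks (10 mg/mL stock) as two-fold dilutions, 64–0.5 mg/L. Plates held 37 °C, 18–24 h. MIC = lowest concentration without visible growth. Three independent runs, each in duplicate.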

[5] = system: Enterococcus faecalis; experiment: Antibacterial activity against vancomycin-susceptible Enterococcus faecalis NR 31885 assessed as inhibition of bacterial growth incubated for 18 to 24 hrs by broth microdilution assay; settings: time 18-24 hrs; outline: as §2
[6] = system: Enterococcus faecalis; experiment: Antibacterial activity against vancomycin-susceptible Enterococcus faecalis NR 31886 assessed as inhibition of bacterial growth incubated for 18 to 24 hrs by broth microdilution assay; settings: time 18-24 hrs; outline: as §2
[7] = system: Enterococcus faecalis; experiment: Antibacterial activity against vancomycin-susceptible Enterococcus faecalis NR 31887 assessed as inhibition of bacterial growth incubated for 18 to 24 hrs by broth microdilution assay; settings: time 18-24 hrs; outline: as §2
[8] = system: Enterococcus faecalis; experiment: Antibacterial activity against vancomycin-susceptible Enterococcus faecalis NR 31888 assessed as inhibition of bacterial growth incubated for 18 to 24 hrs by broth microdilution assay; settings: time 18-24 hrs; outline: as §2
[9] = system: Escherichia coli; experiment: Antibacterial activity against Escherichia coli ATCC 25922 assessed as reduction in bacterial growth; outline: as §2
[10] = system: Staphylococcus aureus; experiment: Antibacterial activity against Staphylococcus aureus ATCC 29213 assessed as reduction in bacterial growth; outline: as §2
[11] = system: Klebsiella pneumoniae; experiment: Antibacterial activity against Klebsiella pneumoniae BAA-1705 assessed as reduction in bacterial growth; outline: as §2
[12] = system: Acinetobacter baumannii; experiment: Antibacterial activity against Acinetobacter baumannii BAA-1605 assessed as reduction in bacterial growth; outline: as §2
[13] = system: Pseudomonas aeruginosa; experiment: Antibacterial activity against Pseudomonas aeruginosa ATCC 27853 assessed as reduction in bacterial growth; outline: as §2

| SMILES | MIC [1] [µg/mL] | MIC [2] [µg/mL] | MIC [3] [µg/mL] | MIC [4] [µg/mL] | MIC [5] [µg/mL] | MIC [6] [µg/mL] | MIC [7] [µg/mL] | MIC [8] [µg/mL] | MIC [9] [µg/mL] | MIC [10] [µg/mL] | MIC [11] [µg/mL] | MIC [12] [µg/mL] | MIC [13] [µg/mL] |
| --- | --- | --- | --- | --- | --- | --- | --- | --- | --- | --- | --- | --- | --- |
| CN[C@H](CC(C)C)C(=O)N[C@H]1C(=O)N[C@@H](CC(N)=O)C(=O)N[C@H]2C(=O)N[C@H]3C(=O)N[C@H](C(=O)N[C@H](C(=O)O)c4cc(O)cc(O)c4-c4cc3ccc4O)[C@H](O)c3ccc(c(Cl)c3)Oc3cc2cc(c3O[C@@H]2O[C@H](CO)[C@@H](O)[C@H](O)[C@H]2O[C@H]2C[C@](C)(N)[C@H](O)[C@H](C)O2)Oc2ccc(cc2Cl)[C@H]1O [VANCOMYCIN] | > 64 | > 64 | > 64 | 2 (≈ 1.38 µM) | 2 (≈ 1.38 µM) | 2 (≈ 1.38 µM) | 2 (≈ 1.38 µM) | 2 (≈ 1.38 µM) | – | – | – | – | – |
| O=C1N/C(=N\c2nc3ccccc3o2)S/C1=C\c1ccc(Br)cc1 | – | – | – | – | – | – | – | – | > 64 | 32 (≈ 79.9 µM) | > 64 | > 64 | > 64 |
| CSc1ccc(/C=C2\S/C(=N/c3nc4ccccc4o3)NC2=O)cc1 | – | – | – | – | – | – | – | – | > 64 | 32 (≈ 87.1 µM) | > 64 | > 64 | > 64 |
| COc1ccc(/C=C2\S/C(=N/c3nc4ccccc4o3)NC2=O)cc1O | – | – | – | – | – | – | – | – | > 64 | 4 (≈ 10.9 µM) | > 64 | > 64 | > 64 |
| O=C1N/C(=N\c2nc3ccccc3o2)S/C1=C\c1ccc(Cl)cc1 | – | – | – | – | – | – | – | – | > 64 | 8 (≈ 22.5 µM) | > 64 | > 64 | > 64 |
| O=C1N/C(=N\c2nc3ccccc3o2)S/C1=C\c1cccc(F)c1 | – | – | – | – | – | – | – | – | > 64 | 8 (≈ 23.6 µM) | > 64 | > 64 | > 64 |
| O=C1N/C(=N\c2nc3ccccc3o2)S/C1=C\c1ccc([N+](=O)[O-])cc1 | – | – | – | – | – | – | – | – | > 64 | > 64 | > 64 | > 64 | > 64 |
| O=C1N/C(=N\c2nc3ccccc3o2)S/C1=C\c1ccccc1 | – | – | – | – | – | – | – | – | > 64 | 4 (≈ 12.4 µM) | > 64 | > 64 | > 64 |
| CN(C)c1ccc(/C=C2\S/C(=N/c3nc4ccccc4o3)NC2=O)cc1 | – | – | – | – | – | – | – | – | > 64 | > 64 | > 64 | > 64 | > 64 |
| O=C1N/C(=N\c2nc3ccccc3o2)S/C1=C\c1ccccn1 | – | – | – | – | – | – | – | – | > 64 | 8 (≈ 24.8 µM) | > 64 | > 64 | > 64 |
| O=C1N/C(=N\c2nc3ccccc3o2)S/C1=C\c1cccs1 | – | – | – | – | – | – | – | – | > 64 | 16 (≈ 48.9 µM) | > 64 | > 64 | > 64 |
| O=C1N/C(=N\c2nc3ccccc3o2)S/C1=C\c1ccccc1Cl | – | – | – | – | – | – | – | – | > 64 | 16 (≈ 45 µM) | > 64 | > 64 | > 64 |
| O=C1N/C(=N\c2nc3ccccc3o2)S/C1=C\c1ccccc1[N+](=O)[O-] | – | – | – | – | – | – | – | – | > 64 | 8 (≈ 21.8 µM) | > 64 | > 64 | > 64 |
| O=C1N/C(=N\c2nc3ccccc3o2)S/C1=C\c1cccc(Cl)c1 | – | – | – | – | – | – | – | – | > 64 | 8 (≈ 22.5 µM) | > 64 | > 64 | > 64 |
